The text below walks through data of ChEMBL document CHEMBL4831480, “Identification of First-in-Class Inhibitors of Kallikrein-Related Peptidase 6 That Promote Oligodendrocyte Differentiation” (J Med Chem, 2021).

For the first assay, the target named is T1, Kallikrein-6 (Homo sapiens, UniProt Q92876). Kind of assay: Inhibition of KLK6 (unknown origin) assessed as release of AMC fluorescent product using Boc-QAR-AMC as substrate incubated for 30 mins by microplate reader.
Regarding `Cl.NCc1ccc(NC(=O)c2cc3ccccc3[nH]2)cc1`, the IC50 result is listed as “Not Active”.

Turning to `Cl.O=C(NC1CCNCC1)c1ccc2ccccc2c1O`, the IC50 entry was “Not Active”.

In the case of `Cl.NCc1ccc(NC(=O)c2c(O)ccc3ccccc23)cc1`, the IC50 result is “Not Active”.

As for `CC(C)(C)c1ccc(O)c(CNc2ccc(CN)cc2)c1.Cl`, the IC50 entry is on record as “Not Active”.

`Cl.NCc1ccc(NC(=O)c2ccc(F)cc2O)cc1`: the IC50 entry was “Not Active”.

As to `NCc1ccc(NC(=O)c2c[nH]c3ccccc3c2=O)cc1`, the IC50 result was “Not Active”.

A further assay addresses T1, Kallikrein-6. Kind of assay: Inhibition of KLK6 (unknown origin) assessed as release of AMC fluorescent product using Boc-QAR-AMC as substrate at 10 uM incubated for 30 mins by microplate reader. The gist of the method: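 KLK6 (activated with lysylendopeptidase) at 2 nM was preincubated 15 min at 37 °C with compound (10 μM screen, or a range within 0.1–100 μM) or DMSO <2%. Reaction started with Boc-QAR-AMC 100 μM in 50 mM Tris, 1 M citrate, 0.05% Brij-35, pH 7.4. AMC read at ex 360/em 460 nm for 30 min. % inhibition taken from initial rates versus DMSO; IC50 from curve fit; ≥3 independent experiments in duplicate.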
One may read the inhibition as the share of the control response that was lost under treatment. Regarding `COc1ccc(O)c(C(=O)Nc2ccc(CN)cc2)c1`, the inhibition was 21.8%.

Turning to `NCc1ccc(NC(=O)c2ncccc2O)cc1`, the inhibition amounted to 8.86%.

For the compound `NCc1ccc(NC(=O)c2ccc3ccccc3c2)cc1`, the inhibition came to 19.8%.

On to `NCc1ccc(NC(=O)c2ccc(C(F)(F)F)cc2O)cc1`, for which the inhibition worked out at 47%.

For `Cc1cccc(O)c1C(=O)Nc1ccc(CN)cc1`, the inhibition worked out at 7.27%.

Regarding `Cc1cccc(C(=O)Nc2ccc(CN)cc2)c1O`, the inhibition came to 20%.

For the compound `NCc1ccc(NC(=O)c2ccccc2O)cc1`, the inhibition was 14.8%.

With `NCc1ccc(NC(=O)c2cc(Br)ccc2O)cc1`, the inhibition amounted to 30%.

`Cc1ccc(O)c(C(=O)Nc2ccc(CN)cc2)c1`: the inhibition is 26.5%.
